Source: ChEMBL document CHEMBL1926642, “Relevance of the C-5 position to schweinfurthin induced cytotoxicity” (2011)

How the values were obtained:
Format in all cases: functional
[1] = system: ACHN; test: Cytotoxicity against human ACHN cells assessed as cell growth at 10 uM after 48 hrs by sulforhodamine B assay relative to control; conditions: read-out: Activity
Summary of the method: (§1)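 Compounds went through the NCI 60 cell-line screen, whose current protocol tests first at a single dose.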

[2] = system: NCI-H522; test: Cytotoxicity against human NCI-H522 cells assessed as cell growth at 10 uM after 48 hrs by sulforhodamine B assay relative to control; conditions: NCI-H522, 48 h, read-out: Activity; summary of the method: as §1
[3] = system: HCT-116; test: Cytotoxicity against human HCT116 cells assessed as cell growth at 10 uM after 48 hrs by sulforhodamine B assay relative to control; conditions: HCT-116, 48 h, read-out: Activity; summary of the method: as §1
[4] = system: A498; test: Cytotoxicity against human A498 cells assessed as cell growth at 10 uM after 48 hrs by sulforhodamine B assay relative to control; conditions: A498, 48 h, read-out: Activity; summary of the method: as §1
[5] = system: HL-60(TB); test: Growth inhibition of human HL-60(TB) cells after 48 hrs by sulforhodamine B assay; conditions: HL-60, 48 h
Summary of the method: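 Run in the NCI 60 cell-line screen as the full 5-dose assay that follows initial single-dose testing; GI50 is read from the dose series.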

[6] = system: MOLT-4; test: Growth inhibition of human MOLT4 cells after 48 hrs by sulforhodamine B assay; conditions: MOLT-4, 48 h
[7] = system: EKVX; test: Growth inhibition of human EKVX cells after 48 hrs by sulforhodamine B assay
[8] = system: HOP-62; test: Growth inhibition of human HOP62 cells after 48 hrs by sulforhodamine B assay; conditions: HOP-62, 48 h
[9] = system: HOP-92; test: Growth inhibition of human HOP92 cells after 48 hrs by sulforhodamine B assay; conditions: HOP-92, 48 h
[10] = system: NCI-H226; test: Growth inhibition of human NCI-H226 cells after 48 hrs by sulforhodamine B assay; conditions: NCI-H226, 48 h
[11] = system: NCI-H522; test: Growth inhibition of human NCI-H522 cells after 48 hrs by sulforhodamine B assay; conditions: NCI-H522, 48 h
[12] = system: COLO 205; test: Growth inhibition of human COLO205 cells after 48 hrs by sulforhodamine B assay; conditions: COLO 205, 48 h
[13] = system: HCC 2998; test: Growth inhibition of human HCC2998 cells after 48 hrs by sulforhodamine B assay; conditions: HCC 2998, 48 h
[14] = system: SF-268; test: Growth inhibition of human SF268 cells after 48 hrs by sulforhodamine B assay; conditions: SF-268, 48 h
[15] = system: SNB-19; test: Growth inhibition of human SNB19 cells after 48 hrs by sulforhodamine B assay; conditions: SNB-19, 48 h
[16] = system: U-251; test: Growth inhibition of human U251 cells after 48 hrs by sulforhodamine B assay; conditions: U-251, 48 h
[17] = system: LOX IMVI; test: Growth inhibition of human LOXIMVI cells after 48 hrs by sulforhodamine B assay
[18] = system: SK-MEL-28; test: Growth inhibition of human SK-MEL-28 cells after 48 hrs by sulforhodamine B assay; conditions: SK-MEL-28, 48 h
[19] = system: SK-MEL-5; test: Growth inhibition of human SK-MEL-5 cells after 48 hrs by sulforhodamine B assay; conditions: SK-MEL-5, 48 h
[20] = system: IGROV-1; test: Growth inhibition of human IGROV1 cells after 48 hrs by sulforhodamine B assay; conditions: IGROV-1, 48 h
[21] = system: OVCAR-3; test: Growth inhibition of human OVCAR3 cells after 48 hrs by sulforhodamine B assay; conditions: OVCAR-3, 48 h
[22] = system: NCI/ADR-RES; test: Growth inhibition of human NCI/ADR-RES cells after 48 hrs by sulforhodamine B assay
[23] = system: 786-0; test: Growth inhibition of human 786-0 cells after 48 hrs by sulforhodamine B assay; conditions: 786-0, 48 h
[24] = system: CAKI-1; test: Growth inhibition of human Caki1 cells after 48 hrs by sulforhodamine B assay; conditions: CAKI-1, 48 h
[25] = system: RXF 393; test: Growth inhibition of human RXF393 cells after 48 hrs by sulforhodamine B assay; conditions: RXF 393, 48 h
[26] = system: TK-10; test: Growth inhibition of human TK10 cells after 48 hrs by sulforhodamine B assay; conditions: TK-10, 48 h
[27] = system: DU-145; test: Growth inhibition of human DU145 cells after 48 hrs by sulforhodamine B assay; conditions: DU-145, 48 h
[28] = system: MCF7; test: Growth inhibition of human MCF7 cells after 48 hrs by sulforhodamine B assay; conditions: MCF7, 48 h
[29] = system: MDA-MB-231; test: Growth inhibition of human MDA-MB-231/ATCC cells after 48 hrs by sulforhodamine B assay; conditions: MDA-MB-231, 48 h
[30] = Growth inhibition of human Hs 578T cells after 48 hrs by sulforhodamine B assay
[31] = system: BT-549; test: Growth inhibition of human BT549 cells after 48 hrs by sulforhodamine B assay; conditions: BT-549, 48 h
[32] = system: SR; test: Growth inhibition of human SR cells after 48 hrs by sulforhodamine B assay
[33] = read-out: pLC50 (the source's name) (converted)

## COCc1cc(/C=C/c2cc(O)c(C/C=C(\C)CCC=C(C)C)c(OC)c2)cc2c1O[C@]1(C)CC[C@@H](O)C(C)(C)[C@H]1C2
[1]
  growth at 10 µM: 103%
[2]
  growth at 10 µM: 72.2%
[3]
  growth at 10 µM: 68.5%
[4]
  growth at 10 µM: 140%

## COc1cc(/C=C/c2cc(Br)c3c(c2)C[C@@H]2C(C)(C)[C@H](O)CC[C@@]2(C)O3)cc(O)c1C/C=C(\C)CCC=C(C)C
[1]
  growth at 10 µM: 104%
[2]
  growth at 10 µM: 81.5%
[3]
  growth at 10 µM: 84.5%
[4]
  growth at 10 µM: 94.7%

## COc1cc(/C=C/c2cc(O)c3c(c2)C[C@@H]2C(C)(C)[C@H](O)CC[C@@]2(C)O3)cc(O)c1C/C=C(\C)CCC=C(C)C
[5]
  GI50: 0.0468 µM
[5]; [33]
  CC50: 37.2 µM
[5]; read-out: pTGI (converted)
  TGI: 1.45 µM
[6]
  GI50: 0.0339 µM
  LC50: 100 µM
[6]; read-out: pTGI (converted)
  TGI: 0.245 µM
[7]
  GI50: 0.977 µM
  LC50 (50% lethal concentration): 36.3 µM
[7]; read-out: pTGI (converted)
  TGI: 10.2 µM
[8]
  GI50: 0.479 µM
  LC50: 30.2 µM
[8]; read-out: pTGI (converted)
  TGI: 8.13 µM
[9]
  GI50: 2.29 µM
  LC50: 50.1 µM
[9]; read-out: pTGI (converted)
  TGI: 6.61 µM
[10]
  GI50: 5.89 µM
  LC50: 55 µM
[10]; read-out: pTGI (converted)
  TGI: 21.4 µM
[11]
  GI50: 1.91 µM
  LC50: 52.5 µM
[11]; read-out: pTGI (converted)
  TGI: 11 µM
[12]
  GI50: 0.575 µM
  LC50: 7.24 µM
[12]; read-out: pTGI (converted)
  TGI: 2.24 µM
[13]
  GI50: 0.851 µM
  LC50: 9.33 µM
[13]; read-out: pTGI (converted)
  TGI: 2.95 µM
[14]
  GI50: 1.35 µM
  LC50: 42.7 µM
[14]; read-out: pTGI (converted)
  TGI: 5.13 µM
[15]
  GI50: 2.88 µM
  LC50: 42.7 µM
[15]; read-out: pTGI (converted)
  TGI: 17.8 µM
[16]
  GI50: 0.0759 µM
  LC50: 10.7 µM
[16]; read-out: pTGI (converted)
  TGI: 2.63 µM
[17]
  GI50: 0.525 µM
  LC50: 4.68 µM
[17]; read-out: pTGI (converted)
  TGI: 1.91 µM
[18]
  GI50: 1 µM
[18]; [33]
  CC50: 7.94 µM
[18]; read-out: pTGI (converted)
  TGI: 2.75 µM
[19]
  GI50: 0.955 µM
  LC50: 5.37 µM
[19]; read-out: pTGI (converted)
  TGI: 2.29 µM
[20]
  GI50: 2.09 µM
  LC50: 40.7 µM
[20]; read-out: pTGI (converted)
  TGI: 11 µM
[21]
  GI50: 1.45 µM
  LC50: 15.5 µM
[21]; read-out: pTGI (converted)
  TGI: 4.07 µM
[22]
  GI50: 2.57 µM
  LC50: 58.9 µM
[22]; read-out: pTGI (converted)
  TGI: 10.2 µM
[23]
  GI50: 0.0339 µM
[23]; [33]
  CC50: 15.5 µM
[23]; read-out: pTGI (converted)
  TGI: 1.45 µM
[24]
  GI50: 1.7 µM
  LC50: 38.9 µM
[24]; read-out: pTGI (converted)
  TGI: 6.76 µM
[25]
  GI50: < 0.01 µM
  LC50 (50% lethal concentration): 4.37 µM
[25]; read-out: pTGI (converted)
  TGI: 0.055 µM
[26]
  GI50: 2.19 µM
  LC50: 41.7 µM
[26]; read-out: pTGI (converted)
  TGI: 8.91 µM
[27]
  GI50: 2 µM
  LC50: 77.6 µM
[27]; read-out: pTGI (converted)
  TGI: 11.7 µM
[28]
  GI50: 0.309 µM
  LC50: 29.5 µM
[28]; read-out: pTGI (converted)
  TGI: 3.47 µM
[29]
  GI50: 1.2 µM
[29]; [33]
  CC50: 8.13 µM
[29]; read-out: pTGI (converted)
  TGI: 2.88 µM
[30]
  GI50: 0.0372 µM
[30]; [33]
  CC50: 26.9 µM
[30]; read-out: pTGI (converted)
  TGI: 0.776 µM
[31]
  GI50: 0.275 µM
  LC50: 69.2 µM
[31]; read-out: pTGI (converted)
  TGI: 12 µM
[32]
  GI50: 0.288 µM
  LC50: 100 µM
[32]; read-out: pTGI (converted)
  TGI: 4.07 µM
